In brackets after ≈: the same amount, converted by molar mass.
Assays:
[1] = system: MRSA-induced lung inflammation; assay: Rat MRSA pneumonia model, lung pathology; assay type: in vivo
Procedure, shortened: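 Rats (n = 6 per group) inoculated intratracheally with 100 µL MRSA suspension. After 24 h (day 0), test compound 10 mg/kg given by intravenous tail-vein injection. Lung bacterial counts taken on days 3 and 5. Lung inflammation assessed by hematoxylin and eosin staining of lung tissue.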

[2] = system: ovarian cancer cells (C13); assay: Cytotoxicity toward ovarian cancer cells; assay type: cell-based
[3] = system: panel of Gram-positive and Gram-negative bacteria; assay: Antimicrobial activity against the whole panel; assay type: cell-based; details: for MIC: read-out: MICs across the tested strains; for antimicrobial activity against the tested strains (in words): statement in text over the panel of strains
MRSA [4] = assay: Fluorescence microscopy; assay type: cell-based, Staphylococcus aureus
E. coli [5] = assay: Fluorescence microscopy; assay type: cell-based, Escherichia coli
Procedure, shortened: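 Test compound at 5 µg/mL applied to E. coli for 2 h, with untreated cells as controls. Cells stained with DAPI or with propidium iodide, a membrane-impermeant DNA intercalator that fluoresces red only when membranes are disrupted. Membrane damage assessed by fluorescence microscopy.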

MRSA [6] = assay: Time-kill study, MRSA; assay type: cell-based, Staphylococcus aureus
E. coli [7] = assay: Time-kill study, E. coli; assay type: cell-based, Escherichia coli
MRSA [8] = assay: Drug resistance study; assay type: cell-based, Staphylococcus aureus; details: incubated at half of MIC overnight, after 14 passages
Hemolytic activity = assay type: cell-based
[9] = system: P. aeruginosa (ATCC 27853); assay: MIC against P. aeruginosa; assay type: cell-based, Pseudomonas aeruginosa
Pseudomonas aeruginosa = details: cited from earlier work
[10] = even at 100 µg/mL, same experiment (Figure S2)

Structure (SMILES): CN[C@H](CC(C)C)C(=O)N[C@H]1C(=O)N[C@@H](CC(N)=O)C(=O)N[C@H]2C(=O)N[C@H]3C(=O)N[C@H](C(=O)N[C@H](C(=O)O)c4cc(O)cc(O)c4-c4cc3ccc4O)[C@H](O)c3ccc(c(Cl)c3)Oc3cc2cc(c3O[C@@H]2O[C@H](CO)[C@@H](O)[C@H](O)[C@H]2O[C@H]2C[C@](C)(N)[C@H](O)[C@H](C)O2)Oc2ccc(cc2Cl)[C@H]1O [vancomycin, reference compound]
- lung inflammation (H&E staining) ([1]; day not given): some alleviation of this condition

Structure (SMILES): CCCCCCCCCCCC(=O)N[C@@H](CCCCN)CN1CC(=O)N(c2cccc(Cl)c2)C1=O [Compound 22, (S)-N-(6-Amino-1-(3-(3-chlorophenyl)-2,4-dioxoimidazolidin-1-yl)hexan-2-yl)dodecanamide]
- IC50 [2]: 90 µg/mL (≈ 177 µM)
- MIC [3]: < 1 µg/mL
- membrane damage (DAPI and PI staining) (MRSA [4]; MRSA, 5 µg/mL, 2 h): damaged
- membrane damage (DAPI and PI staining) (E. coli [5]; E. coli, 5 µg/mL, 2 h): damaged
- time to complete eradication (MRSA [6]; 2.0 µg/mL (4× MIC)): 60 min
- time to complete eradication (MRSA [6]; 25 µg/mL): 10 min
- time to complete eradication (E. coli [7]; 4.0 µg/mL (4× MIC)): 60 min
- time to complete eradication (E. coli [7]; 25 µg/mL): 30 min
- time to complete eradication (E. coli [7]; 50 µg/mL): 30 min
- MIC after serial passage (resistance development) (MRSA [8]): remained virtually unchanged
- lung inflammation (H&E staining) ([1]; day 3): only mild inflammation was observed
- lung inflammation (H&E staining) ([1]; day 5): virtually matched normal conditions

Structure (SMILES): CCCCCCCCCC(=O)N[C@@H](CCCCN)CN1CC(=O)N(C23CC4CC(CC(C4)C2)C3)C1=O [Compound 13, N-((S)-1-(3-((3R,5R,7R)-Adamantan-1-yl)-2,4-dioxoimidazolidin-1-yl)-6-aminohexan-2-yl)decanamide]
- HC50 (Hemolytic activity): 125 µg/mL
- antimicrobial activity against the tested strains (in words) [3]: decent activity across the panel of bacteria

Structure (SMILES): CCCCCCCCCC(=O)N[C@@H](CCCCN)CN1CC(=O)N(CC)C1=O [Compound 1, (S)-N-(6-Amino-1-(3-ethyl-2,4-dioxoimidazolidin-1-yl)hexan-2-yl)decanamide]
- antimicrobial activity against the tested strains (in words) [3]: did not exhibit any activity

Structure (SMILES): CCCCCCCCCCCCCCCC(=O)N[C@@H](CCCCN)CN1CC(=O)N(CC)C1=O [Compound 4, (S)-N-(6-Amino-1-(3-ethyl-2,4-dioxoimidazolidin-1-yl)hexan-2-yl)palmitamide]
- activity toward P. aeruginosa (in words) [9]: abolished

Structure (SMILES): CCCCCCCCCC(=O)N[C@@H](CCCCN)CN1CC(=O)N(C2CCCCC2)C1=O [Compound 9, (S)-N-(6-Amino-1-(3-cyclohexyl-2,4-dioxoimidazolidin-1-yl)-hexan-2-yl)decanamide]
- antimicrobial activity against the tested strains (in words) [3]: starts to show activity toward a few bacterial strains

Structure (SMILES): CCCCCCCCCC(=O)N[C@@H](CCCCN)CN1CC(=O)N(CCCC)C1=O [Compound 5, (S)-N-(6-Amino-1-(3-butyl-2,4-dioxoimidazolidin-1-yl)hexan-2-yl)decanamide]
- antimicrobial activity against the tested strains (in words) [3]: does not have any antimicrobial activity

Structure (SMILES): O=C1CN(/N=C/c2ccc([N+](=O)[O-])o2)C(=O)N1 [Compound 26, nitrofurantoin, reference compound]
- activity toward P. aeruginosa (in words) [9]: failed to show any activity
- MIC [3]: 6.25 to 25 µg/mL (≈ 26.2 to 105 µM)
- membrane-disruption activity (MRSA [4]; [10]): did not show any membrane-disruption activity
- membrane-disruption activity (E. coli [5]; [10]): did not show any membrane-disruption activity
- not active up to (concentration) (Pseudomonas aeruginosa): > 100 µg/mL

Structure (SMILES): CCCCCCCCCCCC(=O)N[C@@H](Cc1ccccc1)CN1CC(=O)N(c2cccc(Cl)c2)C1=O [Compound 25, (S)-N-(1-(3-(3-Chlorophenyl)-2,4-dioxoimidazolidin-1-yl)-3-phenylpropan-2-yl)dodecanamide]
- antimicrobial activity against the tested strains (in words) [3]: failed to show any antimicrobial activity

Source: article PMC5884119 (Journal of medicinal chemistry, 2017)
